# Data published in ChEMBL document CHEMBL3739417, “Synthesis and biological evaluation of novel 4,5-disubstituted 2H-1,2,3-triazoles as cis-constrained analogues of combretastatin A-4” (2015).
# Assays:
# Assay type in all cases: functional
# [1] = Growth inhibition of human LOXIMVI cells after 48 hrs by sulforhodamine B assay; settings: LOX IMVI
# Procedure, shortened: (§1)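 NCI-60 panel screen by SRB assay (Rubinstein method). Percentage growth taken from optical density of SRB colour, read before and 48 hrs after exposure to compound or vehicle control. All analogues first screened at 10^-5 M. Analogues giving 60% growth inhibition at that level in at least eight lines then went to a five-concentration dose-response study.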
# ACHN = assay: Growth inhibition of human ACHN cells after 48 hrs by sulforhodamine B assay; procedure, shortened: as §1
# [2] = Growth inhibition of human SNB75 cells after 48 hrs by sulforhodamine B assay; settings: SNB-75, 48 h; procedure, shortened: as §1
# NCI-H23 = assay: Growth inhibition of human NCI-H23 cells after 48 hrs by sulforhodamine B assay; settings: NCI-H23, 48 h; procedure, shortened: as §1
# [3] = Growth inhibition of human IGROV1 cells after 48 hrs by sulforhodamine B assay; settings: IGROV-1, 48 h; procedure, shortened: as §1
# CCRF-CEM = assay: Growth inhibition of human CCRF-CEM cells after 48 hrs by sulforhodamine B assay; procedure, shortened: as §1
# SR = assay: Growth inhibition of human SR cells after 48 hrs by sulforhodamine B assay; procedure, shortened: as §1
# SK-MEL-2 = assay: Growth inhibition of human SK-MEL-2 cells after 48 hrs by sulforhodamine B assay; settings: SK-MEL-2, 48 h; procedure, shortened: as §1
# [4] = Growth inhibition of human SF295 cells after 48 hrs by sulforhodamine B assay; settings: SF-295, 48 h; procedure, shortened: as §1
# NCI-H460 = assay: Growth inhibition of human NCI-H460 cells after 48 hrs by sulforhodamine B assay; settings: NCI-H460, 48 h; procedure, shortened: as §1
# [5] = Growth inhibition of human OVCAR3 cells after 48 hrs by sulforhodamine B assay; settings: OVCAR-3, 48 h
# Procedure, shortened: (§2)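 NCI-60 sulforhodamine B screen. Compounds were first tested at a single dose of 10⁻⁵ M; hits, defined as ≥60% growth inhibition in at least eight lines, went on to a five-concentration dose–response. SRB optical density was read before and 48 h after exposure to compound or vehicle. Percentage growth was calculated from OD.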
# [6] = Growth inhibition of human HCT15 cells after 48 hrs by sulforhodamine B assay; settings: HCT-15, 48 h; procedure, shortened: as §1
# A549 = assay: Growth inhibition of human A549/ATCC cells after 48 hrs by sulforhodamine B assay; settings: A549, 48 h; procedure, shortened: as §1
# U-251 = assay: Growth inhibition of human U251 cells after 48 hrs by sulforhodamine B assay; settings: U-251, 48 h; procedure, shortened: as §1
# KM12 = assay: Growth inhibition of human KM12 cells after 48 hrs by sulforhodamine B assay; settings: KM12, 48 h; procedure, shortened: as §1
# A498 = assay: Growth inhibition of human A498 cells after 48 hrs by sulforhodamine B assay; settings: A498, 48 h; procedure, shortened: as §2
# [7] = Growth inhibition of human HOP62 cells after 48 hrs by sulforhodamine B assay; settings: HOP-62, 48 h; procedure, shortened: as §1
# [8] = Growth inhibition of human NCI-ADR-RES cells after 48 hrs by sulforhodamine B assay; procedure, shortened: as §1
# MCF7 = assay: Growth inhibition of human MCF7 cells after 48 hrs by sulforhodamine B assay; settings: MCF7, 48 h; procedure, shortened: as §1
# [9] = Growth inhibition of human COLO205 cells after 48 hrs by sulforhodamine B assay; settings: COLO 205, 48 h; procedure, shortened: as §1
# [10] = Growth inhibition of human SW620 cells after 48 hrs by sulforhodamine B assay; settings: SW-620, 48 h; procedure, shortened: as §1
# [11] = Growth inhibition of human MOLT4 cells after 48 hrs by sulforhodamine B assay; settings: MOLT-4, 48 h; procedure, shortened: as §1
# [12] = Growth inhibition of human PC3 cells after 48 hrs by sulforhodamine B assay; settings: PC-3, 48 h; procedure, shortened: as §1
# [13] = Growth inhibition of human SKOV3 cells after 48 hrs by sulforhodamine B assay; settings: SK-OV-3, 48 h; procedure, shortened: as §1
# MDA-MB-231 = assay: Growth inhibition of human MDA-MB-231 cells after 48 hrs by sulforhodamine B assay; settings: MDA-MB-231, 48 h; procedure, shortened: as §1
# 786-0 = assay: Growth inhibition of human 786-0 cells after 48 hrs by sulforhodamine B assay; settings: 786-0, 48 h; procedure, shortened: as §1
# CAKI-1 = assay: Growth inhibition of human CAKI-1 cells after 48 hrs by sulforhodamine B assay; settings: CAKI-1, 48 h; procedure, shortened: as §1
# HT-29 = assay: Growth inhibition of human HT-29 cells after 48 hrs by sulforhodamine B assay; settings: HT-29, 48 h; procedure, shortened: as §1
# [14] = Growth inhibition of human HL-60(TB) cells after 48 hrs by sulforhodamine B assay; settings: HL-60, 48 h; procedure, shortened: as §1
# SK-MEL-5 = assay: Growth inhibition of human SK-MEL-5 cells after 48 hrs by sulforhodamine B assay; settings: SK-MEL-5, 48 h; procedure, shortened: as §1
# MDA-MB-468 = assay: Growth inhibition of human MDA-MB-468 cells after 48 hrs by sulforhodamine B assay; settings: MDA-MB-468, 48 h; procedure, shortened: as §1
# [15] = Growth inhibition of human HCC2998 cells after 48 hrs by sulforhodamine B assay; settings: HCC 2998, 48 h; procedure, shortened: as §1
# [16] = Growth inhibition of human RPMI8226 cells after 48 hrs by sulforhodamine B assay; settings: RPMI-8226, 48 h; procedure, shortened: as §1
# [17] = Growth inhibition of human HOP92 cells after 48 hrs by sulforhodamine B assay; settings: HOP-92, 48 h; procedure, shortened: as §1
# [18] = Growth inhibition of human SF268 cells after 48 hrs by sulforhodamine B assay; settings: SF-268, 48 h; procedure, shortened: as §1
# K562 = assay: Growth inhibition of human K562 cells after 48 hrs by sulforhodamine B assay; settings: K562, 48 h; procedure, shortened: as §1
# [19] = Growth inhibition of human HCT116 cells after 48 hrs by sulforhodamine B assay; settings: HCT-116, 48 h; procedure, shortened: as §1
# [20] = read-out: LD50 (the source's name)
smiles,measurement,setting,value
COc1ccc(-c2nn[nH]c2-c2cc(OC)c(OC)c(OC)c2)cc1,GI50,[1],< 10 nM
same,CC50,[1]; [20],> 100000 nM
same,GI50,ACHN,< 10 nM
same,CC50,ACHN; [20],> 100000 nM
same,GI50,[2],< 10 nM
same,CC50,[2]; [20],> 100000 nM
same,GI50,NCI-H23,< 10 nM
same,LC50 (concentration giving 50% cell kill),NCI-H23; read-out: LD50,> 100000 nM
same,GI50,[3],< 10 nM
same,CC50,[3]; [20],> 100000 nM
same,GI50,CCRF-CEM,< 10 nM
same,LC50 (concentration killing 50% of cells),CCRF-CEM; read-out: LD50,> 100000 nM
same,GI50,SR,< 10 nM
same,LC50 (concentration giving 50% net cell kill),SR; read-out: LD50,> 100000 nM
same,GI50,SK-MEL-2,< 10 nM
same,CC50,SK-MEL-2; [20],> 100000 nM
same,GI50,[4],< 10 nM
same,CC50,[4]; [20],> 100000 nM
same,GI50,NCI-H460,< 10 nM
same,CC50,NCI-H460; [20],> 100000 nM
same,GI50,[5],< 10 nM
same,TGI,[5],< 10 nM
same,LC50 (concentration giving 50% net cell kill),[5]; read-out: LD50,> 100000 nM
same,GI50,[6],< 10 nM
same,CC50,[6]; [20],> 100000 nM
same,GI50,A549,< 10 nM
same,CC50,A549; [20],> 100000 nM
same,GI50,U-251,< 10 nM
same,CC50,U-251; [20],> 100000 nM
same,GI50,KM12,< 10 nM
same,LC50 (concentration killing 50% of cells),KM12; read-out: LD50,> 100000 nM
same,GI50,A498,< 10 nM
same,TGI,A498,< 10 nM
same,LC50 (50% net cell kill),A498; read-out: LD50,> 100000 nM
same,GI50,[7],< 10 nM
same,LC50 (concentration killing 50% of cells),[7]; read-out: LD50,> 100000 nM
same,GI50,[8],< 10 nM
same,CC50,[8]; [20],> 100000 nM
same,GI50,MCF7,< 10 nM
same,CC50,MCF7; [20],> 100000 nM
same,GI50,[9],29 nM
same,CC50,[9]; [20],> 100000 nM
same,GI50,[10],< 10 nM
same,LD50 (concentration killing 50% of cells),[10],> 100 µM
same,GI50,[11],12 nM
same,CC50,[11]; [20],> 100000 nM
same,GI50,[12],< 10 nM
same,CC50,[12]; [20],> 100000 nM
same,GI50,[13],< 10 nM
same,LC50 (concentration killing 50% of cells),[13]; read-out: LD50,> 100000 nM
same,GI50,MDA-MB-231,< 10 nM
same,CC50,MDA-MB-231; [20],> 100000 nM
same,GI50,786-0,< 10 nM
same,LC50 (concentration killing 50% of cells),786-0; read-out: LD50,> 100000 nM
same,GI50,CAKI-1,< 10 nM
same,CC50,CAKI-1; [20],> 100000 nM
same,GI50,HT-29,< 10 nM
same,LC50 (concentration killing 50% of cells),HT-29; read-out: LD50,> 100000 nM
same,GI50,[14],< 10 nM
same,CC50,[14]; [20],> 100000 nM
same,GI50,SK-MEL-5,< 10 nM
same,CC50,SK-MEL-5; [20],> 100000 nM
same,GI50,MDA-MB-468,< 10 nM
same,CC50,MDA-MB-468; [20],> 100000 nM
same,GI50,[15],24 nM
same,CC50,[15]; [20],> 100000 nM
same,GI50,[16],< 10 nM
same,CC50,[16]; [20],> 100000 nM
same,GI50,[17],< 10 nM
same,CC50,[17]; [20],> 100000 nM
same,GI50,[18],< 10 nM
same,CC50,[18]; [20],> 100000 nM
same,GI50,K562,< 10 nM
same,CC50,K562; [20],> 100000 nM
same,GI50,[19],< 10 nM
same,CC50,[19]; [20],> 100000 nM
